ARNT-TACC3 inh = ARNT/TACC3 interaction disruption | Q9Y6A5 | AID 623870 | AlphaScreen His-ARNT PAS-B/GST-TACC3 binding, luminescence; TACC3 fragment carries E629A point mutation | inhibition, % at 9.99 µM | 390,000 tested, 0.66% active;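 active = mean inhibition of replicates at least 50% and at least half of replicates each reaching 50%; inconclusive = half or more replicates reach 50% but mean below 50%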;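 note: 0% = complete ARNT plus TACC3 wells and 100% = ARNT alone without TACC3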
SIRT5 block = blocks human SIRT5 desuccinylation of peptide | Q9NXA8 | Purified SirT5, succinyl-peptide AMC, trypsin-coupled fluorescence | inhibition, % at 15 µM | 330,000 tested, 1.1% active | AID 652115; in the data active = inhibition above about 15%; inconclusive = no clear call, values can overlap the other calls
Target sequence (Q9NXA8 whole entry, looked up): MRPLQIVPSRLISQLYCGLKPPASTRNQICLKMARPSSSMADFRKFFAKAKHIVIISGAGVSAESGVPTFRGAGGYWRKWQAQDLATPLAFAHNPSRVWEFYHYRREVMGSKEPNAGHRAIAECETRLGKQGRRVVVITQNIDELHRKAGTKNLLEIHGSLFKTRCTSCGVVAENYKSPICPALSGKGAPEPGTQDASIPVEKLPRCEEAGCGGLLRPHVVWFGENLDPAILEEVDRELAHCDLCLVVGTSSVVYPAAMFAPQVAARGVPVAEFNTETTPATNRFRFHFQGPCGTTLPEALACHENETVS
FGF22 binding = FGF22 (human) thermal shift binding; 340,000 tested, 1.5% active; recombinant FGF22 thermal shift, SYPRO orange fluorescence; percent of sucrose octasulfate shift, DMSO zero; AID 651658; activity (Tm shift, normalised), % at 9.99 µM; Q9HCT0;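 active = mean Tm shift, scaled 0 neutral to 100 positive control, at about 1.3% or above, every replicate too, limit read from the data; inconclusive = no clear call, values can overlap the other calls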
XiGFP reactiv = activators of X-chromosome reactivation in mouse fibroblasts | XiGFP mouse fibroblasts, % GFP-positive cells imaging, 3 d; cells co-treated with 5-aza-dC sensitizer; scaled so ellipticine positive control = 100% | activation, % at 7.58 µM | 360,000 tested, 0.055% active | AID 743238;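 active = mean normalized replicate activation at least 10% and every replicate at or above 10%; inconclusive = only one of the two criteria met; inactive = mean below 10% and not all replicates reach 10%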;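 note: 0% = median of on-plate neutral control wells and 100% = ellipticine 6 µM median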
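assay system = SV40-immortalized XiGFP fibroblast cells, line 68-5-11 | buffer or medium = DMEM plus 5-aza-dC sensitizer | doses = single-point pinned compound dosing | times = 3-day compound exposure, then 15 min fixation at room temperature | benchmarks = positive control ellipticine, 6 µM final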
DENV2 CPE rescue = protects cells from dengue virus 2 cytopathic effect | DENV2-infected cells, cytopathic effect rescue, plate reader | CPE inhibition, % at 9.99 µM | 350,000 tested, 1.7% active; in the data active = CPE inhibition above about 20%, passing the limit was not always enough; inconclusive = no clear call, values can overlap the other calls; tested in BHK-21 cells;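 note: 0% = median of neutral control wells and 100% = median of positive control wells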
FN deposit inh = fibronectin deposition inhibition. 350,000 tested, 0.086% active. AH1F fibroblasts, Alexa488-fibronectin deposition fluorescence, overnight. inhibition, % at 12.6 µM;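 active = mean inhibition across replicates of 30% or more, regardless of how many single replicates reach that level; inconclusive = mean under 30% yet at least half of replicates reach 30%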;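 note: positive control wells lacked labelled fibronectin entirely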
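Assay system: AH1F fibroblasts / Quantity: 10000 cells per well / Medium: DMEM plus 2% serum, read in PBS / Reagent: labelled fibronectin 24 nM / Dosing: single dose, pinned / Times: 1 h cell attachment, overnight exposure to compound and label / Signal: fluorescence, ex 485 nm, em 525 nm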
Active calls of the source: *; ? = inconclusive; nt = no result given. This is a sample that favours compounds with a hit; in the whole collection about 3.8% have one here.

SMILES	ARNT-TACC3 inh	SIRT5 block	FGF22 binding	XiGFP reactiv	DENV2 CPE rescue	FN deposit inh
CC1CCN(c2ccccc2NC(=S)NC(=O)C(C)(C)C)CC1	-1	0	43*	0	1	-12
C#CC[N+](C)(C)CCN1C(=O)C2C(c3ccccc3)C=CC(c3ccccc3)C2C1=O (centres undefined)	-5	-2	0	0	0	6
CC(Sc1ccsc1[N+](=O)[O-])C(=O)NCc1ccccc1 (centres undefined)	nt	-2	43*	0	3	5
O=C(Cc1ccccc1)Nc1nnc(-c2ccccc2)o1	17	nt	0	0	6	11
Cc1ccc(S(=O)(=O)N(C)C[C@H]2OCCCC[C@@H](C)Oc3ccc(NS(=O)(=O)c4ccccc4)cc3C(=O)N([C@@H](C)CO)C[C@H]2C)cc1	6	22*	0	0	-6	nt
O=C(O)CSCC(=O)Nc1ccc(Br)c(C(F)(F)F)c1	5	82*	0	0	0	-4
Cn1c(=O)c2[nH]c(CCCCc3nc4ccccc4[nH]3)nc2n(C)c1=O	nt	1	0	0	47*	-3
COc1ccc(S(=O)(=O)N(C)C[C@H]2OCCCC[C@H](C)Oc3ccc(NS(=O)(=O)c4c(C)noc4C)cc3C(=O)N([C@H](C)CO)C[C@@H]2C)cc1	4	4	-1	0	5	-12
C[C@H]1CN([C@@H](C)CO)C(=O)c2cccc(NS(=O)(=O)c3cn(C)cn3)c2O[C@@H]1CN(C)S(=O)(=O)c1ccc(Cl)cc1	3	8	0	1	-5	nt
CO[C@H]1CC[C@H]2CCN(C)C(=O)[C@H](C)CN(C)C(=O)c3cccc(C#N)c3OC[C@H]1O2	-1	0	0	0	-4	1
C[C@@H]1CN([C@H](C)CO)C(=O)c2cc(NS(C)(=O)=O)ccc2O[C@@H](C)CCCCO[C@H]1CN(C)C(=O)NC1CCCCC1	-7	nt	0	0	-3	-9
Cc1ccccc1OCC(=O)Nc1cnn(CCCC(=O)O)c1	-6	17*	0	0	1	-4
O=C(c1cc([N+](=O)[O-])ccc1N1CCOCC1)N1CCCC1	-4	nt	nt	0	nt	-1
COc1ccc(NC(=O)Nc2ccc3c(c2)C(=O)N([C@H](C)CO)C[C@@H](C)[C@H](CN(C)C(=O)C2CCCCC2)OCCCC[C@H](C)O3)cc1	-7	4	-1	0	21*	nt
CCS(=O)(=O)N1CC2(C1)CN(S(=O)(=O)c1cn(C)cn1)[C@@H](CO)c1[nH]c3cc(OC)ccc3c12	nt	30*	0	0	-12	3
CC(=O)NCCC(=O)N1CCCC(CNC(=O)c2ccc(-c3ccccc3)cc2)C1 (centres undefined)	nt	-2	43*	0	-4	-1
C[C@@H]1CN([C@H](C)CO)C(=O)c2cc(N(C)C)ccc2O[C@H]1CN(C)S(=O)(=O)c1ccc(F)cc1	2	3	0	0	0	4
Cc1cccc(-c2ccc([C@H]3[C@@H](CO)N4CCCCN(S(=O)(=O)c5cccc(C)c5)C[C@H]34)cc2)c1	20	3	-1	0	55*	nt
CN1C(=O)c2cc(NC(=O)Nc3ccccc3F)ccc2OC[C@@H]2O[C@H](CC(=O)NCCc3ccncc3)CC[C@@H]21	-5	-1	0	0	2	-9
CC(C)NC(=O)N1C2CN(CC(F)(F)F)CC1C2c1ccc(Br)cc1 (centres undefined)	nt	nt	nt	0	nt	-9
CCOc1ccc2nc(NC(=O)CN3CCN(CC)CC3)sc2c1	-15	-1	0	0	44*	1
C[C@@H]1CN([C@H](C)CO)C(=O)c2cc(NC(=O)Nc3ccc(C(F)(F)F)cc3)ccc2O[C@@H](C)CCCCO[C@H]1CN(C)C(=O)C1CCCCC1	1	-3	0	-1	3	nt
O=C(NCc1ccccn1)C(=O)N/N=C/c1ccccc1O	64*	1	0	0	7	-1
CCOC(=O)N1CCN(C(=O)C2CCC(=O)N(Cc3cccc(C(F)(F)F)c3)C2)CC1 (centres undefined)	-10	21*	0	0	4	1
CC1(C)CC(=O)C=C(c2ccccc2-c2ccc3cc[nH]c3c2)C1=O	nt	nt	43*	0	8	-3
